Assays:
[1] = system: Human immunodeficiency virus 1; experiment: Antiviral activity against HIV1 isolate 7 infected in human MT4 cells obtained from protease inhibitor-resistant patient harboring protease L10I, M46M/L, G48V, I54V, L63P, A71V, I72M, V77I, V82A, L90M, I93L mutation derived from viral passages with Lopinavir assessed as reduction in viral cytopathogenicity treated 1 hr post infection measured 5 days post infection by MTT assay relative to wild …; assay type: functional
[2] = system: Human immunodeficiency virus 1; experiment: Antiviral activity against HIV1 isolate 10 infected in human MT4 cells obtained from protease inhibitor-resistant patient harboring protease L10I, I13V, K20R, L33F, E35D, M36I, N37D, I54L, Q58E, I62V, L63P, A71V, V82A, I84V, L90M mutation derived from viral passages with Lopinavir assessed as reduction in viral cytopathogenicity treated 1 hr post infection measured 5 days post infection by MTT …; assay type: functional
[3] = system: Human immunodeficiency virus 1; experiment: Antiviral activity against HIV1 isolate 11 infected in human MT4 cells obtained from protease inhibitor-resistant patient harboring protease L10I, I15V, K20R, E21Q, E35D, M36I, N37D, R41K, M46L, I54V, I62V, L63P, A71V, T74D, P79A, V82T, I84V, I85V, L90M, I93L mutation derived from viral passages with Lopinavir assessed as reduction in viral cytopathogenicity treated 1 hr post infection measured …; assay type: functional
[4] = system: Human immunodeficiency virus 1; experiment: Antiviral activity against HIV1 isolate 12 infected in human MT4 cells obtained from protease inhibitor-resistant patient harboring protease L10I, I13V, K20I, E35D, M36I, M46I, I50V, I54V, R57K, I62V, L63P, A71V, V82A, L89V, L90M, Q92K mutation derived from viral passages with Lopinavir assessed as reduction in viral cytopathogenicity treated 1 hr post infection measured 5 days post infection by …; assay type: functional
[5] = system: Human immunodeficiency virus 1; experiment: (§1) Antiviral activity against HIV1 pNL4-3 infected in human MT4 cells derived from 5 viral passages with 12 nM A-790742 harboring protease I84V mutation assessed as reduction in viral cytopathogenicity treated 1 hr post infection measured 5 days post infection by MTT assay relative to wild type HIV1 pNL4-3; assay type: functional
How it was run: (§2)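 Selection: MT-4 cells infected with parental pNL4-3 or RF (MOI 0.003, 2 h), then passaged under rising selecting drug whenever supernatant p24 (ELISA) exceeded 10 ng/ml. Passage viruses titred by TCID50 (Spearman-Karber). Assay: 10^6 MT-4 cells infected at MOI 0.003 for 1 h, washed, and seeded at 10^4 cells/well with eight serial dilutions, triplicate, 0.5% DMSO final. Day-5 MTT read-out; EC50 fold-change versus parental wild type.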

[6] = system: Human immunodeficiency virus 1; experiment: as §1, with “from 6” for “from 5”, “with 16” for “with 12”; assay type: functional
How it was run: as §2

[7] = system: Human immunodeficiency virus 1; experiment: as §1, with “from 7” for “from 5”, “with 32” for “with 12”; assay type: functional
How it was run: as §2

[8] = system: Human immunodeficiency virus 1; experiment: as §1, with “from 8” for “from 5”, “with 50” for “with 12”, “protease V82V/L,” for “protease”; assay type: functional
How it was run: as §2

[9] = system: Human immunodeficiency virus 1; experiment: as §1, with “from 10” for “from 5”, “with 140” for “with 12”, “protease V82V/L and” for “protease”; assay type: functional
How it was run: as §2

[10] = system: Human immunodeficiency virus 1; experiment: as §1, with “from 13” for “from 5”, “with 400” for “with 12”, “protease V82L,” for “protease”; assay type: functional
How it was run: as §2

[11] = system: Human immunodeficiency virus 1; experiment: as §1, with “from 15” for “from 5”, “with 560” for “with 12”, “protease L33L/F, K45I, V82L,” for “protease”; assay type: functional
How it was run: as §2

[12] = system: Human immunodeficiency virus 1; experiment: as §1, with “from 18” for “from 5”, “with 900” for “with 12”, “protease L33F, K45I, A71A/V, V77V/I, V82L,” for “protease”; assay type: functional
How it was run: as §2

[13] = system: Human immunodeficiency virus 1; experiment: as §1, with “from 21” for “from 5”, “with 2000” for “with 12”, “protease L23I, L33F, K45I, A71A/V, V77I, V82L,” for “protease”; assay type: functional
How it was run: as §2

[14] = system: Human immunodeficiency virus 1; experiment: Antiviral activity against HIV1 RF infected in human MT4 cells derived from 6 viral passages with 16 nM A-790742 harboring wild-type protease assessed as reduction in viral cytopathogenicity treated 1 hr post infection measured 5 days post infection by MTT assay relative to wild type HIV1 RF; assay type: functional
How it was run: as §2

[15] = system: Human immunodeficiency virus 1; experiment: as §1, with “HIV1 RF” for “HIV1 pNL4-3”, “from 15” for “from 5”, “with 500” for “with 12”, “protease M46I, L63P, A71V, V82G” for “protease I84V”; assay type: functional
How it was run: as §2

[16] = system: Human immunodeficiency virus 1; experiment: (§3) Antiviral activity against HIV1 P9 infected in human MT4 cells derived from viral passages with A-790742 harboring protease V82V/L and I84V mutation assessed as reduction in viral cytopathogenicity treated 1 hr post infection measured 5 days post infection by MTT assay relative to wild type HIV1 pNL4-3; assay type: functional
How it was run: (§4)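 For the assay, 10⁶ MT-4 cells were infected at MOI 0.003, washed after 1 h, and plated at 10⁴ cells/well with eight serial compound dilutions in triplicate (0.5% DMSO final). MTT cytopathic read-out at day 5; EC50 from dose-response fitting.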

[17] = system: Human immunodeficiency virus 1; experiment: as §3, with “P13” for “P9”, “M46I, L63P, A71V,” for “V82V/L”, “V82G” for “I84V”, “RF” for “pNL4-3”; assay type: functional
How it was run: as §4

[18] = system: Human immunodeficiency virus 1; experiment: Antiviral activity against HIV1 clone1 infected in HEK293 cells harboring A-790742-selected protease I84V mutation assessed as reduction in viral replication by luciferase reporter gene assay relative to wild type HIV1 pNL4-3; assay type: functional
How it was run: (§5)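 Single-cycle assay: HEK-293 cells were cotransfected with luciferase-reporter HIV-1 protease clones plus a VSV-G expression vector. After 4 h, cells were replated at 2 × 10⁴/well over serial inhibitor dilutions in triplicate. Pseudovirus collected at 48 h infected fresh HEK-293 (10⁴/well). Luciferase read 48 h later gave % inhibition versus untreated and EC50. Fold change against WT pNL4-3-Luc (clones 1-4) or RF-Luc (clone 5) is the mean of three experiments.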

[19] = system: Human immunodeficiency virus 1; experiment: Antiviral activity against HIV1 clone2 infected in HEK293 cells harboring A-790742-selected protease V82L mutation assessed as reduction in viral replication by luciferase reporter gene assay relative to wild type HIV1 pNL4-3; assay type: functional
How it was run: as §5

[20] = system: Human immunodeficiency virus 1; experiment: Antiviral activity against HIV1 clone4 infected in HEK293 cells harboring A-790742-selected protease L33F, A71V, G73S, V77I, V82L, and I84V mutation assessed as reduction in viral replication by luciferase reporter gene assay relative to wild type HIV1 pNL4-3; assay type: functional
How it was run: as §5

[21] = system: Human immunodeficiency virus 1; experiment: Antiviral activity against HIV1 clone5 infected in HEK293 cells harboring A-790742-selected protease L63P, A71V, and V82G mutation assessed as reduction in viral replication by luciferase reporter gene assay relative to wild type HIV1 RF; assay type: functional
How it was run: as §5

[22] = system: Human immunodeficiency virus 1; experiment: Antiviral activity against wild-type HIV1 pNL4-3 infected in human MT4 cells assessed as reduction in viral cytopathogenicity treated 1 hr post infection measured 5 days post infection in presence of 50% human serum by MTT assay; assay type: functional, organism-based; conditions: Human immunodeficiency virus 1, pNL4-3, MT4
[23] = system: Human immunodeficiency virus 1; experiment: Antiviral activity against wild-type HIV1 RF infected in human MT4 cells assessed as reduction in viral cytopathogenicity treated 1 hr post infection measured 5 days post infection in absence of human serum by MTT assay; assay type: functional, organism-based; conditions: Human immunodeficiency virus 1, RF
How it was run: as §4

[24] = system: Human immunodeficiency virus 1; experiment: (§6) Antiviral activity against HIV1 A17 infected in human MT4 cells harboring protease L10F, V32I, M46I, I47V, Q58E, and I84V mutation derived from viral passages with Lopinavir assessed as reduction in viral cytopathogenicity treated 1 hr post infection measured 5 days post infection by MTT assay; assay type: functional, organism-based; conditions: Human immunodeficiency virus 1, A17, MT4
How it was run: as §4

[25] = system: Human immunodeficiency virus 1; experiment: as §6, with “P25” for “A17”, “L10F, G16E,” for “L10F,”, “I47A, H69Y, I84V,” for “I47V, Q58E,”, “T91S” for “I84V”; assay type: functional, organism-based; conditions: Human immunodeficiency virus 1, P25, MT4
How it was run: as §4

[26] = system: Human immunodeficiency virus 1; experiment: Antiviral activity against HIV1 isolate 3 infected in human MT4 cells obtained from protease inhibitor-resistant patient harboring protease L10I, E35D, N37D, […], I54V, L63P, A71V, T74P, I84V, L90M, I93L mutation derived from viral passages with Lopinavir assessed as reduction in viral cytopathogenicity treated 1 hr post infection measured 5 days post infection by MTT assay relative to wild type …; assay type: functional
[27] = system: Human immunodeficiency virus 1; experiment: Antiviral activity against HIV1 isolate 4 infected in human MT4 cells obtained from protease inhibitor-resistant patient harboring protease N37T, M46I, Q58E, I64V, T74K, V77I, V82F, L90M mutation derived from viral passages with Lopinavir assessed as reduction in viral cytopathogenicity treated 1 hr post infection measured 5 days post infection by MTT assay relative to wild type HIV1 pNL4-3; assay type: functional
[28] = system: Human immunodeficiency virus 1; experiment: Antiviral activity against HIV1 isolate 5 infected in human MT4 cells obtained from protease inhibitor-resistant patient harboring protease L10F, I15V, M46I, L63P, A71V, I72L, V82T, I84V, I85V, L90M mutation derived from viral passages with Lopinavir assessed as reduction in viral cytopathogenicity treated 1 hr post infection measured 5 days post infection by MTT assay relative to wild type HIV1 …; assay type: functional

## COC(=O)N[C@H](C(=O)N[C@H](Cc1ccc(-c2ccccn2)cc1)C[C@H](O)[C@H](Cc1ccccc1)NC(=O)[C@@H](N1CCN(Cc2cccc(C(C)(C)O)n2)C1=O)C(C)(C)C)C(C)(C)C
[1]
  Ratio EC50: 2
[2]
  Ratio EC50: 10
[3]
  Ratio EC50: 11
[4]
  Ratio EC50: 1
[5]
  Ratio EC50: 4
[6]
  Ratio EC50: 5.3
[7]
  Ratio EC50: 10.7
[8]
  Ratio EC50: 16.7
[9]
  Ratio EC50: 46.7
[10]
  Ratio EC50: 133.3
[11]
  Ratio EC50: 186.7
[12]
  Ratio EC50: 300
[13]
  Ratio EC50: 666.7
[14]
  Ratio EC50: 3.2
[15]
  Ratio EC50: 100
[16]
  Ratio EC50: 13
[17]
  Ratio EC50: 72
[18]
  Ratio EC50: 2
[19]
  Ratio EC50: 22
[20]
  Ratio EC50: 158
[21]
  Ratio EC50: 72
[22]
  EC50: 20 nM
[23]
  EC50: 5 nM
[24]
  EC50: 10 nM
[25]
  EC50: 45 nM
[26]
  Ratio EC50: 33
[27]
  Ratio EC50: 1
[28]
  Ratio EC50: 2
